Results on 2 molecules are retold here after paper PMC6125788 (Molecular pharmaceutics, 2018).

Structures are written as SMILES.

Series [1] concerns A375 cells. Put plainly: Phototoxicity and dark toxicity, Alamar Blue assay. The class given is cell-based, human. The conditions noted are these: no irradiation, up to 1000 nM of IR700 equiv. The essentials:
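A375 cells were incubated overnight at 37 °C with free IR700 or PEG-IR700 conjugates at increasing concentrations (IR700 equiv.). Cells were then washed with fresh medium and kept unirradiated, as dark controls for the 660 nm photo-irradiation arm. Viability was measured 24 h later by Alamar Blue (4 h, fluorescence Ex 540/Em 590 nm); N = 4.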

Series [2] has as its system A375 cells. Put plainly: Cellular uptake by flow cytometry in A375 cells. The conditions noted are these: free cRGDfK 10 μM. The class given is cell-based, human. The method, boiled down:
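A375 cells grown in DMEM with 10% FBS and 1% penicillin/streptomycin at 37 °C, 5% CO2. Cells were exposed to untargeted or RGD-targeted PEG-IR700 conjugate for 4 h, with or without free cRGDfK (10 μM). They were then trypsinized to single cells, and cell-associated fluorescence was read by flow cytometry.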
(In general: A flow cytometer gives signals particle by particle.)

`C[Si](C)(CCC[N+](CCCS(=O)(=O)[O-])(CCCS(=O)(=O)[O-])CCCS(=O)(=O)[O-])O[Si]1(O[Si](C)(C)CCC[N+](CCCS(=O)(=O)[O-])(CCCS(=O)(=O)[O-])CCCS(=O)(=O)[O-])n2c3c4ccccc4c2N=C2N=C(N=c4c5ccccc5c(n41)=NC1=NC(=N3)c3ccccc31)c1cccc(OCCCOC(=O)NCCCCCC(=O)ON3C(=O)CCC3=O)c12.[Na+].[Na+].[Na+].[Na+]` (centres unmarked) [IR700, IRDye 700DX]: in the series with A375 cells [1], the cytotoxicity in dark result is “no dark toxicity”.

Regarding `N=C(N)NCCC[C@@H]1NC(=O)[C@H](CCCCN)NC(=O)[C@@H](Cc2ccccc2)NC(=O)[C@H](CC(=O)O)NC(=O)CNC1=O` [cRGDfK], the “effect of free peptide on uptake of RGD-8PEG-IR700” value in the series with A375 cells [2] is “dramatically reduce the uptake”.
